Assay outcomes (PubChem)
This is a sample that favours compounds with a hit; in the whole collection about 2.4% have one here.
Tb MetRS inh – blocks T. brucei methionyl-tRNA synthetase activity. purified T. brucei MetRS, ATP depletion, Kinase-Glo luminescence. inhibition, % at 11.9 µM. 360,000 tested, 0.4% active;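 active means inhibition above a per-plate cutoff of the control wells' mean inhibition plus 3 SD, cut at about 5.5% in these data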
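Dosing: 11.9 µM single point; system: parasite MetRS enzyme; technique: luminescence of leftover ATP; times: 15 min enzyme-compound preincubation, 2 h reaction, 10 min detection, 25 °C; replicates: each compound tested once; read-out basis: percent inhibition relative to median high and low control wells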
HNF4A DNA FP – change in binding of human HNF4 alpha to DNA; P41235; HNF4a-FITC DNA binding, fluorescence polarization, 1 h; activity change, % at 10 µM; 360,000 tested, 0.3% active; in the data active means activity change above about 30%, passing the limit was not always enough
PREPL inh – inhibitors of human prolyl oligopeptidase-like enzyme PREPL; recombinant PREPL, fluorescence polarization activity-based probe; inhibition, % at 5.96 µM; 320,000 tested, 0.68% active; AID 2751; in the data active means inhibition above about 43%
Target sequence (Q4J6C6 whole entry, looked up): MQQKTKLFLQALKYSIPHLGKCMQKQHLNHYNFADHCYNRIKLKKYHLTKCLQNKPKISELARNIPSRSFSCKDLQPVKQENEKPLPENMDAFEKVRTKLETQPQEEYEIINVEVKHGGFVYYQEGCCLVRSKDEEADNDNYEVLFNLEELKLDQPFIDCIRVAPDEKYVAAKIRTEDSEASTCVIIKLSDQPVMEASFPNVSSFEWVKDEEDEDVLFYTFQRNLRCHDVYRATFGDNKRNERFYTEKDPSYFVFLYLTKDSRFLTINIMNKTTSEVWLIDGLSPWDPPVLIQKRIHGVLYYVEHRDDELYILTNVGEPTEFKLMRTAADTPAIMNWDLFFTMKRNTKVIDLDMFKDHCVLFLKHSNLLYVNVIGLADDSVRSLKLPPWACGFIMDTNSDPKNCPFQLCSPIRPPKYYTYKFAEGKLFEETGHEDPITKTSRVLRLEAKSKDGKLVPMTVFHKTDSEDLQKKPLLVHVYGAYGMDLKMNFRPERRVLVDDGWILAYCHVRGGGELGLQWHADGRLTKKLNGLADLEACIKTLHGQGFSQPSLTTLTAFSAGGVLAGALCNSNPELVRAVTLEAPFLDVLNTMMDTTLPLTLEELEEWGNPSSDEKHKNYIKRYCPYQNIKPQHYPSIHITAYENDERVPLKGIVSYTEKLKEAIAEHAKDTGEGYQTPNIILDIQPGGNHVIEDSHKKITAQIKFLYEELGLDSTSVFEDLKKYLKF
CSN deneddyl inh – blocks human CSN-mediated cullin deneddylation. Purified CSN, SCF-Nedd8-OG deneddylation, fluorescence polarization. 360,000 tested, 0.38% active. inhibition, % at 12.5 µM. AID 651999. Q92905;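 active means pattern-corrected inhibition above about 35%, with an unprinted fluorescence ratio check between 0.5 and 1.5, limit read from the data, passing the limit was not always enough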
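Assay system: HEK293T-derived human Csn5 enzyme; quantity: 0.24 nM enzyme; medium: Tris/NaCl/DTT buffer, pH 7.5; also added: substrate SCFSkp2-Nedd8OG, 10 nM; doses: 12.5 µM compound; schedule: 90 min reaction at room temperature; signal: FP; read-out: % inhibition of substrate cleavage by Csn5; benchmarks: substrate-only high control, full reaction low control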
Neddylation inh – inhibitors of human cullin neddylation | 360,000 tested, 0.58% active | AID 651699 | TR-FRET cullin neddylation, biochemical | inhibition, % at 25 µM; in the data active means inhibition above about 36%
Rpn11 inh – blocks the human proteasome subunit Rpn11; O00487; AID 588493; human 26S proteasome, Ub4-pepOG fluorescence polarization; 20S core pre-blocked with epoxomicin; inhibition, % at 20 µM; 360,000 tested, 0.59% active;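 active means inhibition at 20 µM, scaled to each plate's controls, above about 33%, limit read from the data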
Rpn11 inh conf – Rpn11 inhibition confirmation, single concentration; shares compounds with Rpn11 inh; purified human 26S proteasome, Ub4-pepOG fluorescence polarization; proteasome pretreated with epoxomicin; inhibition, % at 20 µM; 1,900 tested, 29% active
MMP-2 inh – MMP-2 (human) inhibition counter-screen | 1,900 tested, 4% active | inhibition, % at 20 µM | recombinant MMP-2, FRET peptide cleavage fluorescence | shares compounds with Rpn11 inh;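 further: human MMP-2 activated beforehand with APMA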
Thrombin FP – counter-screen for RPN11 inhibitors: inhibition of bovine thrombin | shares compounds with Rpn11 inh | AID 602333 | inhibition, % at 20 µM | bovine thrombin cleavage of Ub4-pepOG, fluorescence polarization | 1,900 tested, 13% active;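 active means mean inhibition at least 40% at 20 µM, or signal 3 deviations below plate average, so some actives read negative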
Of the large screens only hits and unclear results are named; the others gave an inactive call (follow-up assays come after a bar, where shown). Unless noted, no stated cut-off is given here; in the data, active means inhibition above about 40%; inactive means the rest.

COc1ccc(CN=C2NN=C(c3ccc(Cl)cc3)CS2)cc1	none
COc1ccc(C)cc1Nc1nc(-c2c[nH]c3ccccc23)cs1	Rpn11 inh 41.7 | Rpn11 inh conf inactive | MMP-2 inh inactive | Thrombin FP inactive
Cc1cccc(N(Cc2ccccc2)C(=O)c2ccc(CS(C)(=O)=O)cc2)c1	none
Cc1ccnc(NC(=O)c2ccc(S(=O)(=O)NCc3ccco3)cc2)c1	none
Cc1nc2ccccc2c(=O)n1/N=C/c1ccccc1O	none
C=CCn1c(C#N)c(N)sc1=N	Rpn11 inh 45 | Rpn11 inh conf inactive | MMP-2 inh inactive | Thrombin FP inactive
CCc1nc2c(OCc3ccc(Cl)cc3)cccn2c1N(C)C(=O)c1ccc(C)cc1	none (no result: PREPL inh)
CCn1c(C)cc(/C=C2/SC(=S)N(CC(=O)O)C2=O)c1C	HNF4A DNA FP 44, Rpn11 inh 52 | Rpn11 inh conf 97 | MMP-2 inh inactive | Thrombin FP 63
O=[N+]([O-])c1cccc(/C=N\N=C2c3ccccc3-c3ccccc32)c1O	none
CCCN(CC(=O)Nc1cc(C)on1)S(=O)(=O)c1cccc(C(F)(F)F)c1	Rpn11 inh 35 | Rpn11 inh conf inactive | MMP-2 inh inactive | Thrombin FP inactive
Cc1ccc(C)c(N2CCN(C(=O)c3ccc(Cn4c(=S)[nH]c5ccc(N6CCOCC6)cc5c4=O)cc3)CC2)c1	none (not shown: Neddylation inh)
O=C(O)CSc1cc(C(=O)c2ccccc2O)cn2c(=O)c3c(-c4ccccc4)csc3nc12	none
Cc1ccc(-n2c(-c3ccco3)nc3nc4ccccc4nc32)cc1	Rpn11 inh 46 (not shown: Neddylation inh) | Rpn11 inh conf 43 | MMP-2 inh inactive | Thrombin FP inactive
Cc1cc2nc(C3CCCCC3)c(Cc3cccc(Cl)c3)n2c(C)c1Br	none (no result: PREPL inh, Rpn11 inh)
Cc1ccc(NS(=O)(=O)c2ccc(C(=O)N3CCCC(C(F)(F)F)C3)cc2)cc1 (centres undefined)	none
COc1ccc(NC(=O)c2cc([N+](=O)[O-])ccc2N2CCCC2)cc1	none
COc1cc2ccccc2cc1C(=O)Nc1sc2c(c1C(N)=O)CCN(C(C)C)C2	Neddylation inh 50, Rpn11 inh 45 | Rpn11 inh conf 69 | MMP-2 inh inactive | Thrombin FP 46
COc1cc(CN2C[C@@H](CO)O[C@@H](n3cnc4c(NC(C)C)ncnc43)C2)cc(OC)c1OC	none (no result: PREPL inh)
Cn1cnnc1SCC(=O)Nc1ccccc1	none
O=C(CCCn1c(=S)[nH]c2ccccc2c1=O)N1CCN(c2cccc(Cl)c2)CC1	Rpn11 inh 96 | Rpn11 inh conf 64 | MMP-2 inh 65 | Thrombin FP inactive
CN1CCN(c2nc(-c3cccnc3)nc3ccccc23)CC1	none (not shown: Neddylation inh)
Cc1ccccc1OCC(=O)N1N=C(C(F)(F)F)CC1(O)C(C)(C)C (centres undefined)	Rpn11 inh 152 | Rpn11 inh conf inactive | MMP-2 inh inactive | Thrombin FP inactive
Cc1ccc(Cn2c(/C=C/c3ccco3)nc3ccccc32)cc1	Neddylation inh 45, Rpn11 inh 59 | Rpn11 inh conf inactive | MMP-2 inh inactive | Thrombin FP inactive
COc1cc(/C=C2\SC(=S)N(N(C)c3ccccc3)C2=O)ccc1O	Rpn11 inh 57.3 | Rpn11 inh conf inactive | MMP-2 inh inactive | Thrombin FP inactive
CS(=O)(=O)Nc1ccc(C2=NN(S(C)(=O)=O)C(c3ccccc3)C2)cc1 (centres undefined)	none (not shown: Neddylation inh)
Cc1cc(Br)cn2c(Cc3ccsc3)c(C(C)(C)C)nc12	none (no result: PREPL inh)
COC(=O)c1cc(Br)c(=O)n(CCc2ccc(F)cc2)c1	Rpn11 inh 93 | Rpn11 inh conf inactive | MMP-2 inh inactive | Thrombin FP inactive
COCc1cc(C)nc(SCC(=O)Nc2nc(C)cs2)c1C#N	none
O=C(CN1C(=O)C2C3C=CC(C3)C2C1=O)Nc1nc(SCc2ccc(Cl)cc2)n[nH]1 (centres undefined)	Rpn11 inh 112 | Rpn11 inh conf inactive | MMP-2 inh inactive | Thrombin FP inactive
O=C(CCCN1C(=O)/C(=C/c2ccc3c(c2)OCO3)SC1=S)Nc1ccc(C(=O)O)cc1	Rpn11 inh 56 | Rpn11 inh conf 52 | MMP-2 inh inactive | Thrombin FP inactive
O=C(N/N=C/c1cc([N+](=O)[O-])ccc1Cl)c1ccc2nc[nH]c2c1	Rpn11 inh 69 | Rpn11 inh conf inactive | MMP-2 inh inactive | Thrombin FP inactive
CCN1/C(=C\C=C2\C(=O)N(C)C(=S)N2C)Sc2ccccc21	Rpn11 inh 55 | Rpn11 inh conf inactive | MMP-2 inh inactive | Thrombin FP inactive
Clc1ccc(Br)cc1-c1nc(-c2ccncc2)no1	Rpn11 inh 88 | Rpn11 inh conf inactive | MMP-2 inh inactive | Thrombin FP inactive
CCCCCCCCCCCC1N=C(N)NC(CCCO)=C1C(=O)OC (centres undefined)	Rpn11 inh 86 (no result: PREPL inh) | Rpn11 inh conf 49 | MMP-2 inh inactive | Thrombin FP inactive
COc1cc(OC)cc(-c2nnc(Nc3nc4c(F)cccc4s3)o2)c1	Rpn11 inh 114.3 (not shown: Neddylation inh) | Rpn11 inh conf 76.2 | MMP-2 inh inactive | Thrombin FP inactive
CN(CC(=O)Nc1nccs1)S(=O)(=O)c1ccc(F)cc1	Rpn11 inh 49 | Rpn11 inh conf inactive | MMP-2 inh inactive | Thrombin FP inactive
CCOc1ccc(/C=C2\SC(=S)N(CCC(=O)Nc3cccc(C(=O)O)c3)C2=O)cc1	none
C#CCOCCOCCOCCNc1nc(N2CCN(C(=O)[C@H]([C@@H](C)CC)n3cc([C@@H](N)CC(C)C)nn3)CC2)nc(N2CCN(C(=O)[C@H](Cc3cc4ccccc4[nH]3)n3cc([C@@H](N)Cc4ccc(O)cc4)nn3)CC2)n1	none (no result: Tb MetRS inh, HNF4A DNA FP, CSN deneddyl inh, Neddylation inh, Rpn11 inh)
CC(C)Cc1ccc(CN2CCCC(NC(=O)CSc3nncn3C)C2)cc1 (centres undefined)	none
COc1ccc(C(=O)NCCCNC(=O)c2cnccn2)cc1Br	none
CCS(=O)(=O)N1N=C(c2ccc(NS(C)(=O)=O)cc2)CC1c1ccccc1 (centres undefined)	HNF4A DNA FP 86.3, CSN deneddyl inh 35.2, Rpn11 inh 82.0 (not shown: Neddylation inh) | Rpn11 inh conf 153.4 | MMP-2 inh inactive | Thrombin FP 139.2
Cc1cccc(-c2c3c(=O)n(C)c(=O)n(C)c3cn2CCO)c1	none
CCOc1cc(/C=C2\NC(=S)N(c3c(C)n(C)n(-c4ccccc4)c3=O)C2=O)ccc1O	Rpn11 inh 114.4 | Rpn11 inh conf 66.9 | MMP-2 inh inactive | Thrombin FP 44.7
CCOC(=O)[C@H]1[C@H]2COc3ccc(OC)cc3[C@H]2N2C(=O)CNC(=O)[C@@]12C	none
